The text below walks through data of ChEMBL document CHEMBL2401705, “Discovery of triazines as potent, selective and orally active PDE4 inhibitors” (Bioorg Med Chem Lett, 2013).

In brackets after ≈: the same amount, converted by molar mass.

Data set [1] in a line: Intrinsic clearance in rat liver microsomes. The data set is classed as ADME, Microsome. Particulars: read-out: CLH. (Liver microsomes are vesicles of endoplasmic reticulum, rich in cytochrome P450 enzymes.)
The target of data set [2] is 3',5'-cyclic-AMP phosphodiesterase 4A (Homo sapiens, UniProt P27815). Kind of data set: Inhibition of human full length PDE4A4 expressed in baculovirus infected sf21 cells.
The target of data set [3] is High affinity 3',5'-cyclic-AMP phosphodiesterase 7A (Homo sapiens, UniProt Q13946). Kind of data set: Inhibition of human full length PDE7A1 expressed in baculovirus infected sf21 cells.
Data set [4] in a line: Inhibition of cytochrome P450 (unknown origin). Particulars: human; call rule not given here. Type of data set: ADME.
The target in data set [5] is Voltage-gated inwardly rectifying potassium channel KCNH2 (Homo sapiens, UniProt Q12809). In words: Inhibition of human ERG. Put shortly:
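hERG was tested in a binding-format assay as percent inhibition at a single test concentration of 10 µM.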

Data set [6] is described as follows: Aqueous solubility of the compound at pH 7.4. The note with it: buffer.
The target of a further data set is serum albumin (Homo sapiens, UniProt P02768). In words: Binding affinity to human serum albumin. Type of data set: ADME. The note with it: read-out: PB (converted).
The subject of data set [7] is Mustela putorius furo. In words: Toxicity in po dosed ferret assessed as first emetic dose by measuring occurrence of vomiting episode after 6 hrs. Particulars: in vivo. The data set is classed as organism-based. Put shortly: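 Ferrets were given oral doses and watched for 6 h after administration for a vomiting episode; the first emetic dose was reported in mg/kg.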

Data set [8] has as its system Mustela putorius furo. In words: Inhibition of LPS-induced neutrophilia in ferret COPD model BAL-fluid at 0.01 mg/kg, po. Type of data set: functional. Summed up:
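Ferrets challenged by LPS inhalation, with compound given orally. Read-out is the change in neutrophil count in bronchoalveolar lavage fluid, expressed as percentage inhibition.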

A further data set is filed under the species Homo sapiens. In words: Selectivity ratio of IC50 for human full length PDE7A1 to IC50 for human full length PDE4A4.
For data set [9], the system named is Mustela putorius furo. In words: Inhibition of LPS-induced neutrophilia in ferret COPD model BAL-fluid at 10 mg/kg, po. The data set is classed as functional.
The subject of data set [10] is Mustela putorius furo. In words: Toxicity in iv dosed ferret assessed as first emetic dose by measuring occurrence of vomiting episode after 6 hrs. The data set is classed as organism-based. The note with it: in vivo.

Sequence of 3',5'-cyclic-AMP phosphodiesterase 4A (P27815 whole entry): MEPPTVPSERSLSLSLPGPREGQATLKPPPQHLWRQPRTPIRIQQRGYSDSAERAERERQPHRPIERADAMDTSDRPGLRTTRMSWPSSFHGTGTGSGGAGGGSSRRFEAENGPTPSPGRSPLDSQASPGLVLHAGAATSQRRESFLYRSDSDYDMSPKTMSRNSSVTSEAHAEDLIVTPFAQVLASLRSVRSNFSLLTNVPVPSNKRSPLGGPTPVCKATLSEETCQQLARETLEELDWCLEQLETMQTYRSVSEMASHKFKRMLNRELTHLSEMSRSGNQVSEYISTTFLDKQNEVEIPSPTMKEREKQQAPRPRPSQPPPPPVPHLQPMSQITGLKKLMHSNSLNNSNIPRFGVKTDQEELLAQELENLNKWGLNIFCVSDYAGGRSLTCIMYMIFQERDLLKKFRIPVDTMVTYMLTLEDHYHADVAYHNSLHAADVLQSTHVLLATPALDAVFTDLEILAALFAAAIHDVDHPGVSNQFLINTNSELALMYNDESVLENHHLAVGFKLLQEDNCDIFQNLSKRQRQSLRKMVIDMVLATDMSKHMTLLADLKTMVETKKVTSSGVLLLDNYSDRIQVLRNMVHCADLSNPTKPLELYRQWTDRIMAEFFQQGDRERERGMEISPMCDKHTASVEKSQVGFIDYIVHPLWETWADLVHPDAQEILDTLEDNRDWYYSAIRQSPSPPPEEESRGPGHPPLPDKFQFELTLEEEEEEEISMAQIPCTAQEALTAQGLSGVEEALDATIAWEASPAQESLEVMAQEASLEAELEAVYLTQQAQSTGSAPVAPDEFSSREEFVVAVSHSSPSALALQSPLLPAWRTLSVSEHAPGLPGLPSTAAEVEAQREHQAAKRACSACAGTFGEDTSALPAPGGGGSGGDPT
Sequence of High affinity 3',5'-cyclic-AMP phosphodiesterase 7A (Q13946 whole entry): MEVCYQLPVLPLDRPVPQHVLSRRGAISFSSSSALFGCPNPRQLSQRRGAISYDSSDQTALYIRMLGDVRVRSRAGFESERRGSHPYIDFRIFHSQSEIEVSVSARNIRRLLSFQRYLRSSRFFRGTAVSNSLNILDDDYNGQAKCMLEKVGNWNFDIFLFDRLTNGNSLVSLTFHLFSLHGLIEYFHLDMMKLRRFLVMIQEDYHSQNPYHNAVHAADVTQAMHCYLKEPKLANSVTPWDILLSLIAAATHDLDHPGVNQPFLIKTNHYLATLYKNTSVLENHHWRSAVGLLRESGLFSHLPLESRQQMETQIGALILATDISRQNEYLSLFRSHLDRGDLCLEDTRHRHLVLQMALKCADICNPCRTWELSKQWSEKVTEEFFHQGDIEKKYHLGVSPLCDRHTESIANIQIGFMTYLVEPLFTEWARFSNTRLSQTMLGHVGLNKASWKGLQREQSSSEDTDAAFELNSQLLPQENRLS
Sequence of serum albumin (P02768 whole entry): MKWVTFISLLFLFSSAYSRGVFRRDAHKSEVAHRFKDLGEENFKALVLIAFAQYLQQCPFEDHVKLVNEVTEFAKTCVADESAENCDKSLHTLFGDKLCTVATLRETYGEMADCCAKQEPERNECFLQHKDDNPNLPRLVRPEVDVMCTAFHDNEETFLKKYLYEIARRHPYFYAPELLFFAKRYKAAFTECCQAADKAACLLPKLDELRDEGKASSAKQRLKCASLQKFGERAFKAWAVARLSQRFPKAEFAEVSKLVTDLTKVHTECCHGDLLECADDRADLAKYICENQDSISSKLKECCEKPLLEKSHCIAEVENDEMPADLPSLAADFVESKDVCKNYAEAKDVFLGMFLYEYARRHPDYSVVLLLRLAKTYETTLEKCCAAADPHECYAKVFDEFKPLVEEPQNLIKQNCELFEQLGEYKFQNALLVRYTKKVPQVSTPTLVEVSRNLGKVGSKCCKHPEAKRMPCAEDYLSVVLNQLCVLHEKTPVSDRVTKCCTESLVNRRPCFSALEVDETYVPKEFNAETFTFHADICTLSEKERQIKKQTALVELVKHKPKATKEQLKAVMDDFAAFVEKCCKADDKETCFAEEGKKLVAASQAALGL
Sequence of Voltage-gated inwardly rectifying potassium channel KCNH2 (Q12809 whole entry): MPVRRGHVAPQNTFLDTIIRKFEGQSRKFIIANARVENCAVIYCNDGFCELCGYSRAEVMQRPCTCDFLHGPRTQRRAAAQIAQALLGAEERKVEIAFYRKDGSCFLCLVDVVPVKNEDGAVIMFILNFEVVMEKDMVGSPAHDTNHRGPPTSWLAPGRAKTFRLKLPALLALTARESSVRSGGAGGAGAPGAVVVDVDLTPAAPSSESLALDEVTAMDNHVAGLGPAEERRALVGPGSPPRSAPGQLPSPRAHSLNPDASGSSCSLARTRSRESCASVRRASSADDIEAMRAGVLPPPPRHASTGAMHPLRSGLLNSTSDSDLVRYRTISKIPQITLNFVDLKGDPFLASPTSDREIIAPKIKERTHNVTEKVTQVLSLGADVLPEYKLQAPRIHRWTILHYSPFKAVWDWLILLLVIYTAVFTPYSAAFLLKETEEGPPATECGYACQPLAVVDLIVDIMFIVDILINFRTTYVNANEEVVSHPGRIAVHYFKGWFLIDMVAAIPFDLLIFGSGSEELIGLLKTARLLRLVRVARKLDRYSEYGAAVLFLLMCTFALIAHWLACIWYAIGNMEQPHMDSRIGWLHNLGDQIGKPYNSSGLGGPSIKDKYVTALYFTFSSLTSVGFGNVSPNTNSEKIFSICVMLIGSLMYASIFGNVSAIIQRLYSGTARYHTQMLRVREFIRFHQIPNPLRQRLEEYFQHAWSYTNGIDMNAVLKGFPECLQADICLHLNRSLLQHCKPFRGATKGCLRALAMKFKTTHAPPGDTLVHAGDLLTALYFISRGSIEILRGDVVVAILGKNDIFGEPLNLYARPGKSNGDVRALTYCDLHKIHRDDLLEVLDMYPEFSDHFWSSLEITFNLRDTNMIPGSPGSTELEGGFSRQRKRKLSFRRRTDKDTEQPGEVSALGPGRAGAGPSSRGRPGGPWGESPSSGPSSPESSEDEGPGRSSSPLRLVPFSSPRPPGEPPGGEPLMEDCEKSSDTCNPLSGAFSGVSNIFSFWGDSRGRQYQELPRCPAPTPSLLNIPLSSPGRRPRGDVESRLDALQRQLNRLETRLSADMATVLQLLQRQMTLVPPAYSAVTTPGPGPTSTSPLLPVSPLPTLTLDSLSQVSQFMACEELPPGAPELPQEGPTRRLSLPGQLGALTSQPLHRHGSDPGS

With `CNc1nc(NC2(C#N)CCC(C)CC2)nc(-n2cncn2)n1` (mixture of isomers), the CLint scaled in [1] was 37 mL/min/kg. Moreover, in [2], the concentration for half-maximal inhibition (IC50) (in general, the midpoint of a concentration-inhibition curve) came to 1.6 nM.
Regarding `CNc1nc(NC2(C#N)CCCC(C)C2)nc(-n2cncn2)n1` (mixture of isomers), the CLint scaled in data set [1] turned out to be 96 mL/min/kg. The compound also yielded a half-inhibitory concentration (IC50) in data set [2] of 0.2 nM.
On to `CCNc1nc(Cl)nc(NC2(C#N)CCCCC2)n1`, for which the half-inhibitory concentration (IC50) in data set [2] was determined as 232 nM.
With `CNc1nc(NC2(C#N)CCCCC2)nc(-n2ccnc2)n1`, the CLint scaled in data set [1] came to 52 mL/min/kg. For the same compound, the IC50 in data set [3] was 1050 nM; in [2], 6.6 nM. Also, the “inhibition (INH)” value in [4] and in data set [5] was “Not Active” each time.
`CNc1nc(NC2(C#N)CCCCC2)nc(N2CCCC2)n1`: the CLint scaled in data set [1] was more than 276 mL/min/kg. In addition, the IC50 in data set [3] is more than 5000 nM; in data set [2], 38 nM.
For `CNc1nc(N)nc(NC2(C#N)CCCCC2)n1`, the IC50 in data set [2] was more than 1000 nM.
Consider `CNc1nc(NC(C#N)(C2CC2)C2CC2)nc(-n2cncn2)n1`, for which the CLint scaled in data set [1] is 3.7 mL/min/kg. The amount in solution in data set [6] (solubility) came to 22 µg/mL (≈ 70.7 µM). Moreover, the IC50 in [2] was 0.89 nM.
For `CCCC(C#N)(CC)Nc1nc(NC)nc(-n2cncn2)n1` (racemic) the same measures were 29 mL/min/kg, 76 µg/mL (≈ 252 µM) and 1.1 nM.
In data set [2], `CNc1nc(Cl)nc(NC2CCCCC2)n1` registered an IC50 of 104 nM.
Compound `CNc1nc(Cl)nc(NC2(C#N)CCCCCC2)n1` registered a half-maximal inhibitory concentration (IC50) in data set [2] of 44 nM.
As to `O=C(Nc1c(Cl)cncc1Cl)c1ccc(OC(F)F)c(OCC2CC2)c1` [ROFLUMILAST], in [6], the solubility (in general, the dissolved amount per volume that the medium holds) is 1.3 µg/mL (≈ 3.22 µM). On serum albumin, the fraction unbound was 0.03. Also, the Activity in the data set on Mustela putorius furo [7] turned out to be 1 mg/kg. Besides, in the data set on Mustela putorius furo [8], the inhibition in vivo (as a rule, the drop in the measured response relative to a control, in per cent) at 0.01 mg/kg is 65%.
Consider `CNc1nc(NC2(C#N)CCCCC2)nc(-n2cnc3ccccc32)n1`, for which the half-maximal inhibitory concentration (IC50) in data set [3] is more than 1000 nM; in data set [2], 12 nM.
Regarding `CNc1nc(NC2(C#N)CCCCC2)nc(OC)n1`, the CLint scaled in data set [1] is 196 mL/min/kg. In addition, the IC50 amounted to 521 nM in data set [3] and 19 nM in data set [2].
For the compound `CNc1nc(NC2(C#N)CCCCC2)nc(C2CC2)n1`, the CLint scaled in [1] came to 276 mL/min/kg. The concentration for half-maximal inhibition (IC50) is 539 nM in data set [3] and 19 nM in data set [2].
Regarding `CNc1nc(NC2(C#N)CCCCC2)nc(-n2cncn2)n1`, the CLint scaled in data set [1] is 52 mL/min/kg. The compound further returned a solubility in data set [6] of 11 µg/mL (≈ 36.7 µM). The Ratio IC50 in the data set filed under Homo sapiens was more than 1000. Moreover, the half-inhibitory concentration (IC50) in data set [3] was more than 5000 nM; in data set [2], 1.7 nM. Moreover, the “inhibition (INH)” value in [4] and in data set [5] was “Not Active” in each case.
As to `N#CC1(Nc2nc(N)nc(Cl)n2)CCCCC1`, half-maximal inhibition in data set [2] (IC50) required 1040 nM.
Take `CNc1nc(NC2(C#N)CCCCC2C)nc(-n2cncn2)n1` (mixture of isomers): the CLint scaled in data set [1] is 86 mL/min/kg. Moreover, the solubility in data set [6] came out at 25 µg/mL. Besides, in data set [2], the midpoint of inhibition, the IC50, lay at 0.15 nM.
In data set [2], `CCCC(C#N)(CCC)Nc1nc(Cl)nc(NC)n1` yielded a half-maximal inhibitory concentration (IC50) of 60 nM.
On to `CNc1nc(NC)nc(NC2(C#N)CCCCC2)n1`, for which the CLint scaled in [1] was found to be 210 mL/min/kg. Besides, the values for the IC50 in data set [3] and in data set [2] were more than 1000 nM and 153 nM, respectively.
The corresponding values for `CNc1nc(Cl)nc(NC2(C#N)CCCCC2)n1` are 867 mL/min/kg, 1070 nM and 40 nM.
For `CNc1nc(NC2(C#N)CCCCC2)nc(-n2cnc(C)n2)n1` the same measures were more than 276 mL/min/kg, more than 5000 nM and 1 nM.
As to `CCC(C#N)(CC)Nc1nc(Cl)nc(NC)n1`, the IC50 in [2] is 87 nM.
The same measure, in the same setting: the value for `CN(C)c1nc(Cl)nc(NC2(C#N)CCCCC2)n1` was 668 nM.
As for `CNc1nc(Nc2ccccc2)nc(NC2(C#N)CCCCC2)n1`, the IC50 in data set [3] is more than 5000 nM; in [2], 56 nM.
In data set [2], `C#CC1(Nc2nc(Cl)nc(NC)n2)CCCCC1` yielded a half-maximal inhibitory concentration (IC50) of 149 nM.
In data set [2], `CONc1nc(Cl)nc(NC2(C#N)CCCCC2)n1` registered an IC50 of 165 nM.
Turning to `CNc1nc(NC2CCCC2)nc(NC2(C#N)CCCCC2)n1`, the IC50 in data set [3] is more than 5000 nM; in data set [2], 59 nM.
Regarding `CNc1nc(NC2(C#N)CCCCC2)nc(N(C)C)n1`, the CLint scaled in data set [1] was 276 mL/min/kg. Also, the concentration for half-maximal inhibition (IC50) in data set [3] is more than 5000 nM; in data set [2] it was 18 nM.
For `CNc1nc(C#N)nc(NC2(C#N)CCCCC2)n1` the same measures were 122 mL/min/kg, more than 1000 nM and 38 nM.
Turning to `CCCC(C#N)(CCC)Nc1nc(NC)nc(-n2cncn2)n1`, in [1], the CLint scaled worked out at 32 mL/min/kg. Also, the IC50 in [2] amounted to 6.5 nM.
Consider `N#CC1(Nc2nc(Cl)nc(NC3CC3)n2)CCCCC1`, for which the half-maximal inhibitory concentration (IC50) in [2] came out at 126 nM.
On the same count and under the same terms, the value for `CNc1nc(Cl)nc(NC(C)(C)C#N)n1` was 160 nM.
`CNc1nc(Cl)nc(NC(C)(C)C)n1` showed an IC50 in [2] of 245 nM.
For `CNc1nc(NC2(C#N)CCCCC2)nc(-n2cnc(C#N)n2)n1`, in data set [1], the CLint scaled is 210 mL/min/kg. The IC50 was more than 5000 nM in [3] and 4.9 nM in data set [2].
In data set [2], `CCC(C)(CC)Nc1nc(Cl)nc(NC)n1` gave an IC50 of 156 nM.
Same read-out and setting: the value for `CN(c1nc(N)nc(Cl)n1)C1(C#N)CCCCC1` was 563 nM.
For the compound `COc1ccc([C@]2(C#N)CC[C@@H](C(=O)O)CC2)cc1OC1CCCC1` [CILOMILAST], the concentration in solution in data set [6] (solubility) came to 17 µg/mL (≈ 49.5 µM). Further, on serum albumin, the fraction unbound is 0.09. Testing at 10 mg/kg with Mustela putorius furo [9] gave an inhibition in vivo of 35%. For the same compound, the Activity in the data set with Mustela putorius furo [7] came to 1 mg/kg.
`CNc1nc(NC2(C#N)CCCCC2)nc(-n2cccn2)n1`: in data set [1], the CLint scaled was found to be 103 mL/min/kg. In addition, the IC50 is more than 5000 nM in [3] and 3.6 nM in data set [2].
Regarding `CCC(C)(C#N)Nc1nc(NC)nc(-n2cncn2)n1` (racemic), the CLint scaled in [1] came out at 32 mL/min/kg. In data set [6], this compound yielded a solubility of 50 µg/mL (≈ 183 µM). Also, in data set [2], the half-maximal inhibitory concentration (IC50) was 2.4 nM.
For `CNc1nc(NC2(C#N)CCCCC2)nc(SC)n1`, in [1], the CLint scaled is 579 mL/min/kg. Besides, the half-maximal inhibitory concentration (IC50) in data set [3] is 46 nM; in [2], 4.4 nM.
In the case of `C#CC(CC)(CC)Nc1nc(NC)nc(-n2cncn2)n1`, the CLint scaled in data set [1] came to 22 mL/min/kg. Also, in data set [2], the IC50 is 2.7 nM.
Take `COc1ccc(C2CNC(=O)C2)cc1OC1CCCC1` (racemic) [ROLIPRAM]: the Activity in the data set on Mustela putorius furo [10] is 0.3 mg/kg. The compound also had a solubility in [6] of 171 µg/mL (≈ 621 µM). Also, on serum albumin, the fraction unbound was 0.42.
In turn, `CNc1nc(Cl)nc(NC2(C#N)CCCC2)n1` displayed a 50% inhibitory concentration (IC50) in [2] of 54 nM.
In the case of `CNc1nc(NC2(C#N)CCCC2)nc(-n2cncn2)n1`, the CLint scaled in data set [1] was determined as 43 mL/min/kg. The compound also returned a solubility in data set [6] of 165 µg/mL (≈ 578 µM). Also, inhibition in data set [2] was half-maximal at 1.4 nM (IC50).
The corresponding values for `CNc1nc(NC2(C#N)CCCCCC2)nc(-n2cncn2)n1` are 276 mL/min/kg, 9 µg/mL (≈ 28.7 µM) and 0.42 nM.
